ChEMBL document CHEMBL1127562, “N-substituted spirosuccinimide, spiropyridazine, spiroazetidine, and acetic acid aldose reductase inhibitors derived from isoquinoline-1,3-diones. 2” (J Med Chem, 1994)
Calls of active or inactive are those of the source. The calls are words filed in the database; no cut-off is given here.

Legend:
Rattus norvegicus [1] = assay: Tested for in vivo inhibition of galactitol accumulation in the lens of galactose-fed rats at the dose of 97.1 (mg/kg/day); NS=Not significant; type: functional, organism-based; settings: Lens of camera-type eye
Outline: (§1)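 Galactosemic rats were fed 20% galactose for 4 days, with the compound mixed into the diet. […] galactitol accumulation was measured, and activity is given as % inhibition at the stated daily dose (mg/kg/day). Values are mean ± SEM of six animals; p < 0.01 unless indicated. NS means no significant inhibition of polyol accumulation.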

[2] = biological target: Aldo-keto reductase family 1 member B1 (Bos taurus) (UniProt P16116); assay: Inhibition of aldose reductase activity in partially purified bovine lens preparation at 10e-5 M
Outline: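 Partially purified bovine lens aldose reductase. Reduction of DL-glyceraldehyde substrate followed spectrophotometrically. Activity expressed as average inhibition at the tested concentrations, 1×10^-5, 1×10^-6, 1×10^-7 and 4×10^-6 M as printed; IC50 in M where given.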

Rattus norvegicus [3] = assay: Tested for in vivo inhibition of galactitol accumulation in the sciatic nerve of galactose-fed rats at the dose of 97.1 (mg/kg/day); NS=Not significant; type: functional, organism-based
Outline: (§2)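 Rats fed a 20% galactose diet for 4 days, with test compound given in the diet at the stated daily dose (mg/kg/day). Read-out is inhibition of galactitol (polyol) accumulation in sciatic nerve. Values are % inhibition, mean ± SEM of six animals; p < 0.01 unless marked (some p < 0.05). NS = no significant inhibition of polyol accumulation. Tolrestat was the reference standard.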

Rattus norvegicus [4] = assay: Tested for in vivo inhibition of galactitol accumulation in the sciatic nerve of galactose-fed rats at the dose of 1.0 (mg/kg/day); NS=Not significant; type: functional, organism-based
Outline: (§3)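 Rats were given a 20% galactose diet for 4 days, with the test compound administered in the diet. Sciatic nerve galactitol accumulation was measured, and activity is given as % inhibition at the stated daily dose (mg/kg/day). Values are mean ± SEM, n = 6 animals; p < 0.01 unless indicated. NS means no significant inhibition of polyol accumulation.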

Rattus norvegicus [5] = assay: Tested for in vivo inhibition of galactitol accumulation in the sciatic nerve of galactose-fed rats at the dose of 98 (mg/kg/day); NS=Not significant; type: functional, organism-based; outline: as §2
Rattus norvegicus [6] = assay: Tested for in vivo inhibition of galactitol accumulation in the lens of galactose-fed rats at the dose of 98 (mg/kg/day); NS=Not significant; type: functional, organism-based; settings: Lens of camera-type eye; outline: as §1
[7] = biological target: Aldo-keto reductase family 1 member B1 (Bos taurus) (UniProt P16116); assay: Inhibition of aldose reductase activity in partially purified bovine lens preparation at 4*10 e-8 M
Rattus norvegicus [8] = assay: Tested for in vivo inhibition of galactitol accumulation in the lens of galactose-fed rats at the dose of 26.1 (mg/kg/day); NS=Not significant; type: functional, organism-based; settings: Lens of camera-type eye
Rattus norvegicus [9] = assay: Tested for in vivo inhibition of galactitol accumulation in the sciatic nerve of galactose-fed rats at the dose of 26.1 (mg/kg/day); NS=Not significant; type: functional, organism-based; outline: as §3
Rattus norvegicus [10] = assay: Tested for in vivo inhibition of galactitol accumulation in the lens of galactose-fed rats at the dose of 24.9 (mg/kg/day); NS=Not significant; type: functional, organism-based; settings: Lens of camera-type eye
Rattus norvegicus [11] = assay: Tested for in vivo inhibition of galactitol accumulation in the sciatic nerve of galactose-fed rats at the dose of 24.9 (mg/kg/day); NS=Not significant; type: functional, organism-based; outline: as §3
Rattus norvegicus [12] = assay: Tested for in vivo inhibition of galactitol accumulation in the lens of galactose-fed rats at the dose of 50 (mg/kg/day); type: functional, Lens of camera-type eye
Rattus norvegicus [13] = assay: Tested for in vivo inhibition of galactitol accumulation in the sciatic nerve of galactose-fed rats at the dose of 50 (mg/kg/day); type: functional; outline: as §2
Rattus norvegicus [14] = assay: Tested for in vivo inhibition of galactitol accumulation in the sciatic nerve of galactose-fed rats at the dose of 25 (mg/kg/day); NS=Not significant; type: functional, organism-based; outline: as §3
Rattus norvegicus [15] = assay: Tested for in vivo inhibition of galactitol accumulation in the lens of galactose-fed rats at the dose of 25 (mg/kg/day); NS=Not significant; type: functional, organism-based; settings: Lens of camera-type eye
Rattus norvegicus [16] = assay: Tested for in vivo inhibition of galactitol accumulation in the sciatic nerve of galactose-fed rats at the dose of 69.2 (mg/kg/day); NS=Not significant; type: functional, organism-based; outline: as §2
Rattus norvegicus [17] = assay: Tested for in vivo inhibition of galactitol accumulation in the lens of galactose-fed rats at the dose of 69.2 (mg/kg/day); NS=Not significant; type: functional, organism-based; settings: Lens of camera-type eye; outline: as §1
Rattus norvegicus [18] = assay: Tested for in vivo inhibition of galactitol accumulation in the lens of galactose-fed rats at the dose of 25.2 (mg/kg/day); NS=Not significant; type: functional, organism-based; settings: Lens of camera-type eye
Rattus norvegicus [19] = assay: Tested for in vivo inhibition of galactitol accumulation in the sciatic nerve of galactose-fed rats at the dose of 25.2 (mg/kg/day); NS=Not significant; type: functional, organism-based; outline: as §3
Rattus norvegicus [20] = assay: Tested for in vivo inhibition of galactitol accumulation in the sciatic nerve of galactose-fed rats at the dose of 1.0 (mg/kg/day); NS=Not significant
Rattus norvegicus [21] = assay: Tested for in vivo inhibition of galactitol accumulation in the sciatic nerve of galactose-fed rats at the dose of 55 (mg/kg/day); NS=Not significant; type: functional, organism-based; outline: as §2
Rattus norvegicus [22] = assay: Tested for in vivo inhibition of galactitol accumulation in the lens of galactose-fed rats at the dose of 47.7 (mg/kg/day); NS=Not significant; type: functional, organism-based; settings: Lens of camera-type eye
Rattus norvegicus [23] = assay: Tested for in vivo inhibition of galactitol accumulation in the sciatic nerve of galactose-fed rats at the dose of 47.7 (mg/kg/day); NS=Not significant; type: functional, organism-based; outline: as §3

CCCCN1C(=O)c2ccccc2C(CC(=O)NC(=O)OC)C1=O (configuration not stated)
inhibition (Rattus norvegicus [1]): inactive | inhibition [2]: inactive | inhibition (Rattus norvegicus [3]): inactive

CCCCN1C(=O)CC2(C1=O)C(=O)N(Cc1ccc(Br)cc1F)C(=O)c1ccccc12 (configuration not stated)
inhibition (Rattus norvegicus [4]): inactive | inhibition [2]: inactive

O=C(O)CC1C(=O)N(Cc2ccc(Cl)c(Cl)c2)C(=O)c2ccccc21 (configuration not stated)
inhibition (Rattus norvegicus [5]): inactive | inhibition (Rattus norvegicus [6]): inactive | inhibition [7]: 58%

CNC(=O)CC1C(=O)N(Cc2ccc(Br)cc2F)C(=O)c2ccccc21 (configuration not stated)
inhibition [2]: 62%

O=C(O)CC1C(=O)N(Cc2ccc(Br)cc2F)C(=O)c2cc(Cl)ccc21 (configuration not stated)
inhibition (Rattus norvegicus [8]): inactive | inhibition [7]: 30% | inhibition (Rattus norvegicus [9]): inactive

O=C1Cc2c(n(Cc3ccc(Br)cc3F)c(=O)c3ccccc23)O1
inhibition (Rattus norvegicus [10]): inactive | inhibition [7]: 32% | inhibition (Rattus norvegicus [11]): inactive

CCN1C(=O)CC2(C1=O)C(=O)N(Cc1nc3cc(C(F)(F)F)ccc3s1)C(=O)c1ccc(F)cc12 (configuration not stated)
inhibition [2]: inactive

O=C1c2ccccc2C2(CC(=O)N(N=C3CCCC3)C2=O)C(=O)N1Cc1nc2cc(C(F)(F)F)ccc2s1 (configuration not stated)
Inhibition (Rattus norvegicus [12]): 28% | Inhibition (Rattus norvegicus [13]): 92% | inhibition [2]: inactive

CC(C)=NN1C(=O)CC2(C(=O)N(Cc3nc4cc(C(F)(F)F)ccc4s3)C(=O)c3ccccc32)C1=O (configuration not stated)
Inhibition (Rattus norvegicus [12]): 37% | Inhibition (Rattus norvegicus [13]): 95% | inhibition [2]: inactive

NN1C(=O)CC2(C1=O)C(=O)N(Cc1nc3cc(C(F)(F)F)ccc3s1)C(=O)c1ccc(F)cc12 (configuration not stated)
Inhibition (Rattus norvegicus [12]): 31% | Inhibition (Rattus norvegicus [13]): 97% | inhibition [2]: inactive

NC(=O)CC1C(=O)N(Cc2ccc(Br)cc2F)C(=O)c2cc(F)ccc21 (configuration not stated)
inhibition (Rattus norvegicus [14]): inactive | inhibition (Rattus norvegicus [15]): inactive | inhibition [2]: inactive

O=C(O)CC1C(=O)N(Cc2ccc(C(F)(F)F)cc2)C(=O)c2ccccc21 (configuration not stated)
inhibition [2]: 43%

COC(=O)NC(=O)CC1C(=O)N(C)C(=O)c2cc(Br)c(OC)cc21 (configuration not stated)
inhibition [2]: 29%

CN1C(=O)c2ccccc2C(CC(N)=O)C1=O (configuration not stated)
inhibition (Rattus norvegicus [16]): inactive | inhibition (Rattus norvegicus [17]): inactive | inhibition [2]: inactive

O=C1c2ccccc2C2(CC(=O)N(N=C3CCOCC3)C2=O)C(=O)N1Cc1nc2cc(C(F)(F)F)ccc2s1 (configuration not stated)
Inhibition (Rattus norvegicus [12]): 41% | Inhibition (Rattus norvegicus [13]): 94% | inhibition [2]: inactive

NC(=O)CC1C(=O)N(Cc2ccc(Br)cc2F)C(=O)c2ccccc21 (configuration not stated)
inhibition [2]: inactive | inhibition (Rattus norvegicus [18]): inactive | inhibition (Rattus norvegicus [19]): inactive

CCCN1C(=O)CC2(C1=O)C(=O)N(Cc1ccc(Br)cc1F)C(=O)c1ccc(F)cc12 (configuration not stated)
inhibition (Rattus norvegicus [20]): inactive | inhibition [2]: inactive

CCN1C(=O)CC2(C1=O)C(=O)N(Cc1ccc(Br)cc1F)C(=O)c1ccc(F)cc12 (configuration not stated)
inhibition [2]: inactive

CN1NC(=O)C2(CC1=O)C(=O)N(Cc1ccc(Br)cc1F)C(=O)c1ccccc12 (configuration not stated)
inhibition [2]: inactive | inhibition (Rattus norvegicus [21]): inactive

COC(=O)NC(=O)CC1C(=O)N(C)C(=O)c2cc(Cl)c(Cl)cc21 (configuration not stated)
inhibition (Rattus norvegicus [22]): inactive | inhibition (Rattus norvegicus [23]): inactive | inhibition [2]: 90%
